STAT1 activator: STAT1 signaling activators, primary screen, cell-based, HTS, luciferase reporter; NIH 3T3 STAT1-luciferase reporter, IFN-gamma, luminescence; 100% = IFN-gamma alone, no compound; activation (% of control), % at 5.5 µM; 2.6% of 200,000 active;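 active = activation above the screen-wide mean activation plus 3 SD, cut at about 130% in these data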;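 also: raw ratio to IFN-gamma control signal so 100% means no change and 0% no light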
APP 5'UTR act: activators of APP 5'UTR luciferase reporter, primary screen, SH-SY5Y cells | SH-SY5Y APP 5'UTR luciferase reporter, luminescence; zero percent = DMSO vehicle wells | activation, % at 2 µM | 1% of 190,000 active;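 active = activation above a set limit, based on mean plus 3 SD of controls, cut at about 140% in these data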
FLuc act counter: FLuc activators, initial screening, artefact control for FLuc-dependent activation tests, biochemical, ATPlite luminescence; Luciferin 4-monooxygenase (Photinus pyralis), P08659; ATPlite luciferase biochemical, 10 min; 0 = ATP-free wells, 1 = DMSO control; activation factor at 10 µM; 200,000 tested, under 10 active; AID 1027, 2008;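 active = luciferase activation factor, scaled between plate controls, of at least 2 with compound at 10 µM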
Target sequence (P08659 whole entry, looked up): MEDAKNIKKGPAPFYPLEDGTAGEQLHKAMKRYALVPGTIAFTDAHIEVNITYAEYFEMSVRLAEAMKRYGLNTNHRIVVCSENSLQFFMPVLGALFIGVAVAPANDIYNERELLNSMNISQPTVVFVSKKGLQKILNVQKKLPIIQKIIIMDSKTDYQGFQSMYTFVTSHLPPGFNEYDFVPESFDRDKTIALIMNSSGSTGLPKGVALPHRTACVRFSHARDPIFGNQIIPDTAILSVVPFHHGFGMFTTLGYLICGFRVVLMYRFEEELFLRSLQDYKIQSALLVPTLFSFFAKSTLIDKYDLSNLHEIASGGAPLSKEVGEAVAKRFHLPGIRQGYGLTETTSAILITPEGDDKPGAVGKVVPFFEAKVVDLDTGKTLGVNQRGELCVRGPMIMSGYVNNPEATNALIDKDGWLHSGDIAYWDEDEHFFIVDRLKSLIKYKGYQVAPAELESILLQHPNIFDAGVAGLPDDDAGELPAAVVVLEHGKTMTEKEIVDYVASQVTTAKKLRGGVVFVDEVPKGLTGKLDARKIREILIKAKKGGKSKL
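assay system = Luciferase/luciferin detection reagent, cell-free biochemical luciferase assay | also added = ATP substrate | times = 10 min post-reagent at room temperature | measured by = luminescence from luciferase reaction | measure = luciferase activation, seen as luminescence increase over controls | benchmarks = low control with PBS replacing ATP, high control enzyme plus ATP without compound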
NF-kB expr up: activators of NF-kB expression in neurons, primary screen, cell-based, HTS; human neuronal cells, NF-kB reporter expression; hits give high values; fold change at 12.5 µM; 1.6% of 190,000 active; AID 1239, 2008; in the data active = fold change above about 3.3
FLuc inhib CS: firefly luciferase enzyme inhibitors, primary screen, artefact control for luciferase-based inhibitor screens, biochemical, luminescence, ATPLite; Luciferin 4-monooxygenase (Photinus pyralis), P08659; 10 min; inhibition, % at 10 µM; 1.5% of 200,000 active;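 active = inhibition above about 50% when tested at 10 µM, limit read from the data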
Active calls of the source: *. In the library only some 4.1% were active in any assay of this set; here they are far more common.

`O=C1c2ccccc2NC(c2ccco2)N1/N=C/c1ccco1` (stereo not drawn) gave STAT1 activator 109.3, APP 5'UTR act 13.5, FLuc act counter 1, NF-kB expr up 1.35 and FLuc inhib CS -1.7.
Screening COc1ccc(/C=C/C(=O)OCC(=O)NC(=O)NC(C)(C)C)cc1 returned STAT1 activator 104.5, APP 5'UTR act 21.3, FLuc act counter 1.1, NF-kB expr up 0.85 and FLuc inhib CS -8.9.
Screening O=C(O)C1C2C=CC(O2)C1C(=O)NCCCn1ccnc1 (stereo not drawn) returned STAT1 activator 99.4, APP 5'UTR act 2.4, FLuc act counter 1, NF-kB expr up 1.11 and FLuc inhib CS -3.6.
Screening CN(C)c1ccc(/C=N/NC(=O)c2nonc2N)cc1[N+](=O)[O-] returned STAT1 activator 133.3*, APP 5'UTR act -11.7, FLuc act counter 0.8, NF-kB expr up 1.01 and FLuc inhib CS 16.2.
Screening O=C1CC(C(F)(F)C(F)(F)C(F)(F)F)=Nc2ccccc2N1 returned STAT1 activator 102.6, APP 5'UTR act 10.6, FLuc act counter 1.1, NF-kB expr up 1.22 and FLuc inhib CS -6.1.
Screening O=C(Nc1ccc(C(=O)O)cc1)/C(=C\c1ccc([N+](=O)[O-])cc1)NC(=O)c1ccc(Br)cc1 returned STAT1 activator 100.8, APP 5'UTR act 16.5, FLuc act counter 1.1, NF-kB expr up 1.06 and FLuc inhib CS -7.5.
CC(=O)c1c(C)[nH]c(C2=NNC(=NC(C)(C)C)SC2)c1C was read as STAT1 activator 117.6, APP 5'UTR act 45.9, FLuc act counter 0.8, NF-kB expr up 2.89 and FLuc inhib CS 15.0.
For Cc1ccc(C2C(/C=C3/SC(=S)NC3=O)=C(c3cccs3)Oc3ccccc32)cc1 (stereo not drawn) the results were STAT1 activator 104.5, APP 5'UTR act -2.4, FLuc act counter 1.1, NF-kB expr up 0.84 and FLuc inhib CS -8.6.
Cc1ccc(-c2nnn(CC(=O)Nc3nnc(C(C)C)s3)n2)cc1 was read as STAT1 activator 100.2, APP 5'UTR act 4.4, FLuc act counter 1, NF-kB expr up 1.28 and FLuc inhib CS 1.8.
`Cc1ccc(CC2CC(=O)N(c3nc4ccccc4s3)C2=O)cc1` (stereo not drawn) gave STAT1 activator 104.6, APP 5'UTR act 14.6, FLuc act counter 1, NF-kB expr up 1.18 and FLuc inhib CS -0.6.
`COc1cccc(-c2nn(-c3ccccc3)cc2CO)c1` gave STAT1 activator 144.4*, APP 5'UTR act 23.4, FLuc act counter 1, NF-kB expr up 1.7 and FLuc inhib CS -0.3.
For Cc1ccc(-c2nnc(CSc3nc(C(C)C)nc4sc(C)c(C)c34)o2)cc1 the results were STAT1 activator 102.4, APP 5'UTR act 2.2, FLuc act counter 1, NF-kB expr up 1.14 and FLuc inhib CS 0.6.
O=C(COC(=O)c1ccc2c(=O)n3c(nc2c1)CCC3)NC1CCS(=O)(=O)C1 (stereo not drawn) was read as STAT1 activator 104.4, APP 5'UTR act 23.7, FLuc act counter 1, NF-kB expr up 1.05 and FLuc inhib CS 1.0.
Screening CC(C)(C)NC(=O)NC(=O)COC(=O)c1cc[n+]([O-])cc1 returned STAT1 activator 107.1, APP 5'UTR act -0.1, FLuc act counter 1.1, NF-kB expr up 1.14 and FLuc inhib CS -8.4.
`CCS(=O)(=O)Nc1ccc(C2=NN(C(=S)Nc3ccccc3)C(c3ccco3)C2)cc1` (stereo not drawn) gave STAT1 activator 117.6, APP 5'UTR act 8.8, FLuc act counter 1, NF-kB expr up 1.59 and FLuc inhib CS -3.6.
Cc1cc(N)n2ncc(-c3ccc(F)cc3)c2n1 was read as STAT1 activator 139.6*, APP 5'UTR act 84.1, FLuc act counter 0.9, NF-kB expr up 1.74 and FLuc inhib CS 7.1.
`c1csc(-c2ccc3ccccc3n2)c1` gave STAT1 activator 147.3*, APP 5'UTR act 42.9, FLuc act counter 0.6, NF-kB expr up 2.2 and FLuc inhib CS 40.0.
CCOc1ccc(Nc2cc(C)nc(N3CCOCC3)n2)cc1 was read as STAT1 activator 109.0, APP 5'UTR act 1.2, FLuc act counter 1.1, NF-kB expr up 1.3 and FLuc inhib CS -5.5.
`COc1ccc(-c2csc(N3C(=O)C4C5c6ccccc6C(c6ccccc65)[C@@H]4C3=O)n2)cc1` (stereo partly drawn) gave STAT1 activator 101.5, APP 5'UTR act -18.0, FLuc act counter 1.1, NF-kB expr up 0.97 and FLuc inhib CS -7.2.
Screening O=C(CCCN1CCOCC1)c1ccc2c(c1)OCCO2 returned STAT1 activator 142.1*, APP 5'UTR act 100.7, FLuc act counter 0.9, NF-kB expr up 1.45 and FLuc inhib CS 5.2.
Screening COc1ccc(C(=O)O/N=C(\N)c2ccncc2)cc1OC returned STAT1 activator 109.4, APP 5'UTR act 7.0, FLuc act counter 1, NF-kB expr up 1.21 and FLuc inhib CS -2.1.
Screening CS(=O)(=O)N1CCc2cc(NC(=O)c3ccc(Cl)cc3Cl)ccc21 returned STAT1 activator 129.4*, APP 5'UTR act -3.1, FLuc act counter 1, NF-kB expr up 1.37 and FLuc inhib CS 0.3.
Screening Cc1cccc(/C(N)=N/OC(=O)Cc2cccs2)c1 returned STAT1 activator 131.9*, APP 5'UTR act 41.1, FLuc act counter 0.8, NF-kB expr up 2.69 and FLuc inhib CS 19.4.
COc1ccc2oc(=Nc3cc(F)ccc3F)c(C(N)=O)cc2c1 was read as STAT1 activator 130.6*, APP 5'UTR act -12.6, FLuc act counter 1, NF-kB expr up 1.11 and FLuc inhib CS -3.5.
`COCCCNC(=O)CN(c1cccc(Cl)c1)S(C)(=O)=O` gave STAT1 activator 92.2, APP 5'UTR act -16.5, FLuc act counter 1, NF-kB expr up 1.01 and FLuc inhib CS 0.8.
Screening O=C(c1ccc2c(c1)OCCCO2)c1cccs1 returned STAT1 activator 126.7, APP 5'UTR act 140.0*, FLuc act counter 0.6, NF-kB expr up 3.97* and FLuc inhib CS 42.2.
C=CCn1c(C)cc(C(=O)CN2NS(=O)(=O)c3ccccc3C2=O)c1C was read as STAT1 activator 142.8*, APP 5'UTR act -84.6, FLuc act counter 0.4, NF-kB expr up 1.21 and FLuc inhib CS 55.4*.
For Cc1nn(-c2ccccn2)c2c1-c1nc(N)ncc1CC2 the results were STAT1 activator 134.0*, APP 5'UTR act 44.7, FLuc act counter 0.4, NF-kB expr up 1.66 and FLuc inhib CS 61.0*.
For Cc1ccsc1/C=N\NC(=O)c1n[nH]c2c1CCC2 the results were STAT1 activator 121.3, APP 5'UTR act 26.4, FLuc act counter 0.3, NF-kB expr up 4.76* and FLuc inhib CS 70.9*.
For Cn1cnc2cc(NC(=O)c3ccc(Cl)cc3)ccc21 the results were STAT1 activator 140.4*, APP 5'UTR act 89.0, FLuc act counter 0.8, NF-kB expr up 5.04* and FLuc inhib CS 19.7.
For CSc1ccccc1NC(=O)c1cc2ncc(Br)cn2n1 the results were STAT1 activator 142.2*, APP 5'UTR act 73.3, FLuc act counter 1, NF-kB expr up 1.5 and FLuc inhib CS 4.5.

Assay outcomes as filed in PubChem.
